Consider 1 molecule from ChEMBL document CHEMBL1671691 (Antimicrob Agents Chemother, 2010).

The subject of this experiment is Influenza A virus. As to the kind of experiment: Antiviral activity against adamantane-, oseltamivir-, zanamivir-susceptible Influenza A virus (A/Georgia/17/2006(H1N1)) infected in MDCK cells assessed as inhibition of viral replication after 3 days by microscopic analysis using crystal violet stain. Type of experiment: functional, organism-based. To be noted: 72 h. An outline of the steps:
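Confluent MDCK-ATCC monolayers infected with virus diluted to give 15–45 plaques/well. Adsorption 1 h at 37°C without drug, then washed. Overlaid with 0.8% agarose in MEM containing drug plus TPCK-trypsin: 3 μg/ml for seasonal viruses, 2 μg/ml for 2009 A(H1N1). Incubated 3 days at 37°C, 5% CO2. Ethanol-fixed, crystal violet-stained, plaques counted. EC50 by curve fit; duplicates on three occasions, mean ± SD.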

In general, EC50 refers to the concentration at which the effect is half-maximal.

With `NC(=O)c1ncn([C@@H]2O[C@H](CO)[C@@H](O)[C@H]2O)n1` [RIBAVIRIN], the EC50 amounted to 4.92 µM.
